Runt-SMMHC FRET: inhibitors of human RUNX1 Runt domain binding to CBFb-SMMHC | Cerulean-Runt/Venus-CBFb-SMMHC FRET ratio 530/480, 1 h | inhibition, % at 20 µM | hit rate 0.74% among 220,000;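 active means mean inhibition across duplicate retests at 20 µM reaching about 50%, limit read from the data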;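 further: 0% = DMSO wells and 100% = wells with excess untagged CBFb-SMMHC; inhibitors lower the FRET ratio by blocking Runt binding to CBFb-SMMHC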
RanGTP-Imp inh: inhibitors of RanGTP-importin-beta interaction, primary screen, biochemical, FRET, CFP-Ran, YFP-importin-beta, homogeneous. hit rate 1.1% among 300,000. cell-free CFP-Ran/YFP-importin-beta FRET ratio. AID 2216. inhibition, % (concentration not given with the values);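 active means more than half of the replicate wells show a fall in the fluorescence ratio signal beyond about 16%, limit read from the data, passing the limit was not always enough; inconclusive means exactly half of the replicate wells pass the set limit; inactive means fewer than half of replicates pass the limit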;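 further: 0% = DMSO wells and 100% = Ran loaded with GDP instead of GTP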
KLK7 zymogen act: proKLK7 (human) activation, primary screen | purified proKLK7, EDANS-DABCYL substrate fluorescence; 100% is mature enzyme control, 0% vehicle | hit rate 0.9% among 370,000 | activation, % at 7 µM | AID 652039;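 active means activation above the mean of all tested compounds plus 3 SD, computed per campaign excluding outliers beyond control limits, cut at about 13% in these data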
MEX-5 binding: C. elegans MEX-5 TCR-2 RNA binding activity. MEX-5/FITC-TCR2 RNA binding, fluorescence polarization; stronger effect = lower value. AID 1832. hit rate 0.38% among 300,000. activity score (negative = inhibition of binding), % at 10 µM;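 active means inhibition past about -25% in most replicates, and total fluorescence under double the plate's negative control median, limit read from the data; inconclusive means replicates evenly split on the limit, or fluorescence at least double controls; inactive means too little inhibition in most replicates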;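 further: 0% = DMSO and -100% = 5 µM competing unlabeled TCR2 RNA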
Target sequence (Q9XUB2 whole entry, looked up): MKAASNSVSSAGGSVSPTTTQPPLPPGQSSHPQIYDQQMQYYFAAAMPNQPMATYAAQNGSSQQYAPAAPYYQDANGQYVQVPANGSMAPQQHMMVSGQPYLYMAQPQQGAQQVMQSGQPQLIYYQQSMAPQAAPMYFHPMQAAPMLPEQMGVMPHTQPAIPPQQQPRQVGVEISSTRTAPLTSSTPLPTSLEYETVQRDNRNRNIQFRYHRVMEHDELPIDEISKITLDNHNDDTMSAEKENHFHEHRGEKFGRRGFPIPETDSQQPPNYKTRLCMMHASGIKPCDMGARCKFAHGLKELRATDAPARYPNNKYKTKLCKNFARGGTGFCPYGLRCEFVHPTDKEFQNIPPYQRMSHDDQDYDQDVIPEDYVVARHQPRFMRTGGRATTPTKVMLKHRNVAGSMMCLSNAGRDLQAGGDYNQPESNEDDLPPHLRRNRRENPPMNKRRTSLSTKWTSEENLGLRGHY
Runt-CBFb FRET: blocks binding of human RUNX1 Runt domain to CBFb; Q01196+Q13951; Cerulean-Runt/Venus-CBFb FRET ratio 530/480, 1 h; inhibition, % at 20 µM; hit rate 0.46% among 220,000; AID 1496;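 active means inhibition over about 50% at 20 µM in the single-dose screen, limit read from the data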;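 further: 0% = DMSO wells and 100% = excess unlabeled CBFb competitor control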
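Reagent – Venus-CBFb binding partner, 100 nM · Assay system – Cerulean-tagged RUNX1 Runt domain (FRET donor) fusion protein · Input – 100 nM per protein · Incubation – two 1 h room-temperature incubations shielded from light · Measured by – FRET fluorescence · Medium – Tris buffer pH 7.5 with salts and BSA · Benchmarks – unlabeled CBFb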
KLK7 act conf: confirmation of human kallikrein-7 zymogen activators. shares compounds with KLK7 zymogen act. purified proKLK7, EDANS-DABCYL substrate fluorescence; scaled: vehicle 0, mature enzyme 100. activation, % at 7 µM. hit rate 68% among 3,200. AID 686949;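 active means activation, as change over the incubation, above the mean of all tested compounds plus 3 SD, cut at about 13% in these data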
EDANS interfere: counter-screen for kallikrein-7 activators: EDANS-DABCYL optical interference. shares compounds with KLK7 zymogen act. EDANS-DABCYL substrate fluorescence interference, no enzyme, 4 h; solvent 0%, active enzyme control 100%. activation, % at 7 µM. hit rate 80% among 3,200;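 active means activation above the all-compound mean plus 3 SD, ignoring values outside control-based bounds, cut at about 4.8% in these data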;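 further: value is the 4 h activation minus the activation read at time zero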
EDANS interf: counter-screen for kallikrein-7 activators: EDANS-DABCYL interference, dose response; EC50, µM; AID 720493; shares compounds with KLK7 zymogen act; EDANS-DABCYL peptide fluorescence interference, no enzyme; hit rate 20% among 250;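 active means compounds that raise the fluorescence signal in this interference counterscreen, with EC50 at or below 10 µM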;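 further: intact quenched peptide substrate alone read at 355 nm excitation and 520 nm emission; signal is fluorescence gain from T0 to T4 after four hours at room temperature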
Starred values were filed as active, the others as inactive; i = inactive; ? = inconclusive; . = no result given. Only some compounds are listed: those with a hit (about 2.1% of all), similar ones and a draw of the others.

SMILES	Runt-SMMHC FRET	RanGTP-Imp inh	KLK7 zymogen act	MEX-5 binding	Runt-CBFb FRET	KLK7 act conf	EDANS interfere	others
C#CC1(NC(=S)Nc2cccc(OC)c2)CCCCC1	.	.	-0.9	.	.	.	.
COC(=O)C[C@H]1CC[C@@H]2[C@@H](COc3ccc(NS(=O)(=O)c4ccccc4Cl)cc3C(=O)N2C)O1	.	.	-0.3	.	.	.	.
CCC(Oc1ccc2c(c1)C(=O)CC(C)(C)O2)C(=O)NCCN1CCCCCC1 (centres undefined)	5.0	4.5	129.4*	1.9	-0.8	48.6*	44.0*
CCOc1cc(C2C(C(=O)N3CCCCC3)=C(C)NC3=C2C(=O)CCC3)cc(Br)c1O (centres undefined)	6.1	4.4	14.7*	-4.5	8.5	8.4	15.4*
Nc1nc2c(-c3ccc(Br)cc3)nnn2c2ccccc12	.	1.2	-1.1	-0.3	.	.	.
Cc1cc(NC(=O)c2ccc3sc([C@@H]4O[C@H](CO)[C@H](O)[C@H](O)[C@H]4O)nc3c2)no1	.	.	-0.1	.	.	.	.
COc1ccc(-c2cc3ccc(O)cc3oc2=O)cc1OC	.	106.4*	42.2*	-1.8	.	70.6*	70.7*
CCCNC(=O)C1(C)CCCN(Cc2ccsc2)C1 (centres undefined)	.	.	0.2	.	.	.	.
C[C@H]1CN([C@@H](C)CO)C(=O)c2cccc(NC(=O)c3ccc(-c4nccs4)cc3)c2O[C@@H]1CN(C)C(=O)NC1CCCCC1	.	.	1.2	.	.	.	.
COc1ccc(-c2coc3c(C(=O)Nc4cccc(NS(C)(=O)=O)c4)cccc23)c(C)c1	.	.	0.1	.	.	.	.
CN(C)c1cccc(C(=O)NCc2ccc3c(c2)OCO3)c1	.	2.1	0.5	0.3	.	.	.
CNc1cncc(-c2ccccc2CO)n1	.	.	25.9*	.	.	11.9	14.7*
CCCn1c(=NC(=O)c2ccco2)c(C(=O)OCC)cc2c(=O)n3ccccc3nc21	56.2*	116.4*	88.6*	-3.8	18.7	35.0*	35.5*
CC[C@]12c3[nH]c4cc(-c5ccco5)ccc4c3CCN1C(=O)[C@@H](CC(=O)NCCC1=CCCCC1)C[C@@H]2C(=O)N1CCN(C(=O)C2CC2)CC1	.	.	30.3*	.	.	13.6*	17.0*
CCOC(=O)C1CCCN(C(=O)c2cc(-c3ccco3)nc3ccccc23)C1 (centres undefined)	.	.	30.7*	.	.	31.2*	33.6*
O=C(NC1CC1)c1cccc2c1C(=O)c1ccc(N3CCC(N4CCCCC4)CC3)cc1S2(=O)=O	.	.	0.6	.	.	.	.
CCNC(=O)/C(C#N)=C/c1c(N(Cc2ccccc2)Cc2ccccc2)nc2ccccn2c1=O	22.3	3.7	-0.9	3.2	8.3	.	.
O=C(N/N=C/c1c[nH]c2ccccc12)c1[nH]c2ccc(Br)cc2c1-c1ccccc1	-2.1	1.0	83.5*	0.4	-3.5	-52.2	-39.1
C[C@H](O)[C@@H]1C(=O)N2CCc3c([nH]c4ccccc34)[C@@H]2C[C@@H]1N(C)C(=O)Nc1ccccc1	.	.	26.5*	.	.	6.3	6.5*
C=CCn1c(=NC(=O)c2ccco2)sc2cc(C(=O)OC)ccc21	0.2	0.3	-3.7	-3.0	-0.3	.	.
CC(c1ccccc1C(=O)O)c1cc(F)cc2ccccc12 (centres undefined)	.	.	-0.1	.	.	.	.
Cc1ccc(-c2ccc3c(c2)O[C@H](CN(C)C(=O)Nc2ccc(C(F)(F)F)cc2)[C@H](C)CN([C@H](C)CO)S3(=O)=O)cc1	.	.	-0.1	.	.	.	.
CC1(C)CC(=O)c2cc(OCC(=O)NCCCN3CCN(c4ccc(F)cc4)CC3)ccc2O1	2.5	8.1	16.6*	-1.3	-2.5	4.0	2.0
COc1ccccc1C1C2=C(CC(C)(C)CC2=O)Nc2nnnn21 (centres undefined)	2.2	-6.5	15.4*	-1.5	2.1	22.5*	19.8*
CC(C)(C)n1nnnc1C(c1ccccc1)N1CCN(CCN2CCOCC2)CC1 (centres undefined)	.	.	1.5	.	.	.	.
CCOC(=O)c1cc2c(=O)n3ccccc3nc2n(Cc2ccco2)c1=NC(=O)c1ccc(OC)cc1	86.3*	-1.5	12.7*	-6.0	89.2*	105.2*	104.0*
CN(C)CCNS(=O)(=O)c1ccc2c3c(cccc13)C(=O)N2	.	9.2	154.8*	-3.5	.	67.8*	57.3*	EDANS interf=2.09*
O=c1[nH]cccc1-c1nc2ccccc2[nH]1	.	0.6	56.0*	12.3	.	65.8*	75.2*

Screening data deposited in PubChem by several laboratories.
